In ChEMBL document CHEMBL1125079, “A unified approach to systematic isosteric substitution for acidic groups and application to NMDA antagonists related to 2-amino-7-phosphonoheptanoate” (J Med Chem, 1990):

Key:
Rattus norvegicus = species: Rattus norvegicus; experiment: Tested for inhibition of NMDA-induced cyclic GMP increase in rat cerebellar slices; format: functional
[1] = Dissociation constant (pKa); format: physicochemical
Procedure, shortened: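 Measured in water at 23 °C from UV absorbance versus pH, using a pH meter calibrated with pH 5, 7 and 9 buffers. pH was stepped with 6 N HCl or NaOH to give 7–15 readings spanning the expected pKa, at 2–4 wavelengths with flow stopped. Spectra at pH 3 and 10 checked for decomposition. Simplex curve fit gave the pKa, reported as mean ± SD across wavelengths.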

[2] = potentiometric pKa(in 25 mL of 1 M NaCl) of the compound.; format: physicochemical
[3] = Potentiometric pKa(in 25 mL of water) of the compound.; format: physicochemical
[4] = target: Glutamate receptor ionotropic, kainate (Rattus norvegicus) (UniProt P22756+Q01812+P42260+P42264+Q63273); experiment: Inhibition at Ionotropic glutamate receptor kainate was determined at a concentration of 200 uM in rat cerebellar slices

Question: For N[C@H](CCCCSc1cc(Cl)ccc1O)C(=O)O, which IC50 (Rattus norvegicus) is on record?
Answer: Its IC50 is greater than 10000 µM.

Question: Which pKa [1] does the source give for O=S(=O)(Cc1ccccc1)c1c[nH]nn1 here?
Answer: The pKa was 5.15.

Question: Which pKa [1] does the source give for O=S(=O)(Cc1ccccc1)c1nc(O)n[nH]1 here?
Answer: The pKa was 4.79.

Question: With NC(CCCSc1ccccc1O)C(=O)O (stereo not drawn) as the molecule, how does the IC50 (Rattus norvegicus) read?
Answer: Its IC50 is greater than 10000 µM.

Question: What does the source list for NC(CCCCCP(=O)(O)O)C(=O)O (stereo not drawn) [AP-7]?
Answer: pKa [2]: 9.84; pKa [3]: 7.72; IC50 (Rattus norvegicus): 35 µM; pKa [1]: 2.64

Question: With c1ccc(CSc2c[nH]nn2)cc1 as the molecule, how does the pKa [1] read?
Answer: Its pKa is 8.2.

Question: Which pKa [1] does the source give for [O-][S+](Cc1ccccc1)c1nc(O)n[nH]1 (stereo not drawn) here?
Answer: The pKa was 5.2.

Question: With c1ccc(CSc2ncc[nH]2)cc1 as the molecule, how does the pKa [1] read?
Answer: Its pKa is 11.6.

Question: Which pKa [1] does the source give for [O-][S+](Cc1ccccc1)c1nc[nH]n1 (stereo not drawn) here?
Answer: Its pKa is 7.38.

Question: What does the source list for Nc1ccccc1SCCCCCC(N)C(=O)O (stereo not drawn)?
Answer: inhibition [4]: 20%; IC50 (Rattus norvegicus): 140 µM

Question: For NC(CCCCCS(=O)(=O)c1ccccc1O)C(=O)O (stereo not drawn), which IC50 (Rattus norvegicus) is on record?
Answer: The IC50 was greater than 10000 µM.

Question: What about the pKa [1] of the same molecule?
Answer: The pKa was 7.38.

Question: Which IC50 (Rattus norvegicus) does the source give for NC(CCCCC[S+]([O-])c1ccccc1O)C(=O)O (stereo not drawn) here?
Answer: The IC50 was greater than 10000 µM.

Question: What does the source list for NC(CCCCCSc1cc(Cl)ccc1O)C(=O)O (stereo not drawn)?
Answer: IC50 (Rattus norvegicus): 220 µM; pKa [1]: 8.55

Question: Which IC50 (Rattus norvegicus) does the source give for NC(CCCSc1cc(Cl)ccc1O)C(=O)O (stereo not drawn) here?
Answer: The IC50 was 260 µM.

Question: With [O-][S+](Cc1ccccc1)c1c[nH]nn1 (stereo not drawn) as the molecule, how does the pKa [1] read?
Answer: Its pKa is 6.09.

Question: Which pKa [1] does the source give for Oc1n[nH]c(SCc2ccccc2)n1 here?
Answer: Its pKa is 7.85.

Question: For O=S(=O)(Cc1ccccc1)c1ncc[nH]1, which pKa [1] is on record?
Answer: Its pKa is 8.67.

Question: With O=S(=O)(Cc1ccccc1)c1nc[nH]n1 as the molecule, how does the pKa [1] read?
Answer: Its pKa is 6.23.

Question: With NC(CCCCCSc1ccccc1O)C(=O)O (stereo not drawn) as the molecule, how does the IC50 (Rattus norvegicus) read?
Answer: Its IC50 is 310 µM.

Question: And the pKa [1]?
Answer: Its pKa is 9.35.

Question: With c1ccc(CSc2nc[nH]n2)cc1 as the molecule, how does the pKa [1] read?
Answer: Its pKa is 9.5.

Question: Which pKa [1] does the source give for [O-][S+](Cc1ccccc1)c1ncc[nH]1 (stereo not drawn) here?
Answer: Its pKa is 9.8.
